In ChEMBL document CHEMBL1156580, “A facile regioselective synthesis of novel spiro-thioxanthene and spiro-xanthene-9',2-[1,3,4]thiadiazole derivatives as potential analgesic and anti-inflammatory agents” (Bioorg Med Chem Lett, 2008):

What was measured:
Rattus norvegicus [1] = assay: Antiinflammatory activity in Sprague-Dawley rat assessed as inhibition of carrageenan-induced paw edema at 70 mg/kg, po after 4 hrs relative to control; type: functional
Procedure, shortened: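 Winter carrageenin paw oedema in adult male Sprague–Dawley rats (150–180 g, six per group), fasted overnight with water available. Dosing was 70 mg/kg po in 1% CMC, with controls on vehicle alone, 1 h before 0.1 mL 1.0% carrageenin into the right hind plantar region. Paw volume was read by plethysmometer before and 4 h after, giving % inhibition versus control.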

Mus musculus = assay: Analgesic activity in Swiss mouse assessed as inhibition of acetic acid-induced writhing responses at 70 mg/kg, po after 1 hr relative to control
Rattus norvegicus [2] = assay: Acute toxicity in Sprague-Dawley rat assessed as behavioral changes up to 200 mg/kg, po; type: organism-based; design: dose 200 mg/kg, route oral; settings: in vivo
Procedure, shortened: (§1)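 Male Sprague–Dawley rats (200–250 g), housed individually under 12 h light–dark, split into four groups, each given a different single dose by oral gavage. Animals were then watched for deaths or other behavioural changes.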

Rattus norvegicus [3] = assay: Acute toxicity in Sprague-Dawley rat assessed as toxicological changes up to 200 mg/kg, po; type: organism-based; design: dose 200 mg/kg, route oral; settings: in vivo; procedure, shortened: as §1
Rattus norvegicus [4] = assay: Acute toxicity in Sprague-Dawley rat assessed as survival up to 200 mg/kg, po; type: organism-based; design: dose 200 mg/kg, route oral; settings: in vivo; procedure, shortened: as §1

Compound	inhibition in vivo at 70 mg/kg (Rattus norvegicus [1])	inhibition in vivo at 70 mg/kg (Mus musculus)	Activity (Rattus norvegicus [2])	Activity (Rattus norvegicus [3])	Activity (Rattus norvegicus [4])
CC(=O)C1=NN(c2ccccc2)C2(S1)c1ccccc1Sc1ccccc12	75%				
CC(=O)C1=NN(c2ccc([N+](=O)[O-])cc2)C2(S1)c1ccccc1Sc1ccccc12	86%	73%			
CC(=O)C1=NN(c2ccccc2)SC12c1ccccc1Oc1ccccc12	79%				
CC(=O)C1=NN(c2ccc(Br)cc2)SC12c1ccccc1Oc1ccccc12	76%				
CCOC(=O)C1=NN(c2ccc(C)cc2)C2(S1)c1ccccc1Sc1ccccc12	71%				
CC(=O)C1=NN(c2ccc([N+](=O)[O-])cc2)SC12c1ccccc1Oc1ccccc12	84%	56.6%			
c1ccc(C2=NN(c3ccccc3)C3(S2)c2ccccc2Sc2ccccc23)cc1	85%	59%	Non-toxic	Non-toxic	Non-toxic
CC(=O)C1=NN(c2ccc(Cl)cc2)C2(S1)c1ccccc1Sc1ccccc12	82%	57%	Non-toxic	Non-toxic	Non-toxic
CC(=O)C1=NN(c2ccc(Cl)cc2)SC12c1ccccc1Oc1ccccc12	82%	72%			
CC(C)Cc1ccc(C(C)C(=O)O)cc1 (configuration not stated) [IBUPROFEN]	92%	83.5%			
